The source made the active and inactive calls. No cut-off for these calls is given here.
Tests used:
[1] = target: T1, Peptidyl-prolyl cis-trans isomerase A (Homo sapiens, UniProt P62937); test: Inhibition of recombinant GST-tagged Cyclophilin A (unknown origin) interaction with HCV GST-tagged NS5A at 2 to 4 uM by GST pulldown assay
[2] = target: T1, Peptidyl-prolyl cis-trans isomerase A; test: Inhibition of recombinant GST-tagged Cyclophilin A (unknown origin) interaction with HCV GST-tagged NS5B at 2 to 4 uM by GST pulldown assay
[3] = target: T1, Peptidyl-prolyl cis-trans isomerase A; test: Inhibition of human Cyclophilin A interaction with HCV genotype 1b Con1 NS5A in human Huh7.5 cells after 72 hrs by mammalian two-hybrid assay; assay type: cell-based; settings: Huh-7
[4] = target: T1, Peptidyl-prolyl cis-trans isomerase A; test: Inhibition of human Cyclophilin A interaction with HCV genotype 1b Con1 NS5B in human Huh7.5 cells after 72 hrs by mammalian two-hybrid assay; assay type: cell-based; settings: Huh-7
[5] = Cytotoxicity against BALB/c mouse splenocytes assessed as reduction in cell viability at 1 to 10 uM; assay type: cell-based; settings: splenocyte
Mus musculus [6] = species: Mus musculus; test: Inhibition of calcium-dependent calcineurin phosphatase activity in ionomycin-stimulated BALB/c mouse splenocytes assessed as reduction in dephosphorylation of R2 phosphopeptide at 1 to 10 uM preincubated for 20 hrs followed by ionomycin stimulation measured after 4 hrs
Method in brief: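 Mouse splenocytes (2 × 10^6 cells/well) were incubated with compound for 20 h, then stimulated with 1 μg/mL ionomycin for another 4 h or left unstimulated. Calcineurin activity was measured by dephosphorylation of RII phosphopeptide using a cellular activity kit.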

Mus musculus [7] = species: Mus musculus; test: Activation of calcium-dependent calcineurin phosphatase activity in ionomycin-stimulated BALB/c mouse splenocytes assessed as nuclear translocation of NFAT1 at 5 uM preincubated for 20 hrs followed by ionomycin stimulation measured after 4 hrs by DAPI staining based confocal microscopy
Method in brief: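 Splenocytes were pretreated 20 h, then stimulated with ionomycin 1 μg/mL for 4 h. Fixed in 3.7% formaldehyde, permeabilized with 0.5% Triton X-100, and incubated overnight at 4 °C with anti-NFAT1 (1:100, 3% BSA). Alexa 546 secondary 1:200 for 2 h, DAPI counterstain, then confocal imaging of NFAT1 localization.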

[8] = target: T1, Peptidyl-prolyl cis-trans isomerase A; test: Inhibition of Cyclophilin A in human Huh7.5 cells infected with HCV assessed as reduction in viral RNA replication level at 0.5 to 4 uM by luciferase reporter gene assay; assay type: cell-based; settings: Huh-7
Method in brief: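 Huh7.5 cells infected with JFH1-Luc (Renilla luciferase reporter) virus at MOI 0.004 for 5 h at 37 °C, with or without test chemicals. Renilla luciferase activity was read from cell lysates on day 3 postinfection.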

Hepatitis C virus [9] = test: Antiviral activity against HCV genotype 1b Con1 infected in human Huh7.5 cells assessed as inhibition of NS5A expression in total cell lysate at 2 uM by Western blot analysis; assay type: functional, organism-based; settings: Hepacivirus hominis, isolate Con1, Huh-7
Method in brief: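 Con1b replicon cells treated with 2 μM. Total lysates, and a membrane fraction prepared by hypotonic buffer, dounce homogenization, 220g spin and then 68 000g for 1 h at 4 °C, analyzed by Western blot for NS5A and NS5B.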

[10] = Cytotoxicity against HCV genotype 2a JFH1 infected human Huh7.5 cells expressing GFP-fused NS5A assessed as reduction in cell viability measured 72 hrs post infection by hoechst 33342 staining based confocal microscopy; parameters: species or system Huh-7
Hepatitis C virus [11] = test: Antiviral activity against HCV genotype 1b Con1 infected in human Huh7.5 cells assessed as stimulation of IRF9 mRNA expression at 2 uM incubated up to 96 hrs by qRT-PCR method; assay type: functional, organism-based; settings: Hepacivirus hominis, isolate Con1, Huh-7, TDE = time-dependent effect
Method in brief: (§1)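 mRNA measured by SYBR Green qRT-PCR using the 2^−ΔΔCT method, normalized to GAPDH and expressed as fold change vs controls.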

Hepatitis C virus [12] = test: Antiviral activity against HCV genotype 1b Con1 infected in human Huh7.5 cells assessed as stimulation of ISG15 mRNA expression at 2 uM incubated up to 96 hrs by qRT-PCR method; assay type: functional, organism-based; settings: Hepacivirus hominis, isolate Con1, Huh-7, TDE = time-dependent effect; method in brief: as §1
Hepatitis C virus [13] = test: Antiviral activity against HCV genotype 1b Con1 infected in human Huh7.5 cells assessed as stimulation of STAT1 expression at 2 uM incubated up to 96 hrs by Western blot analysis; assay type: functional, organism-based; settings: Hepacivirus hominis, isolate Con1, Huh-7, TDE = time-dependent effect
Hepatitis C virus [14] = test: Antiviral activity against HCV genotype 1b Con1 infected in human Huh7.5 cells assessed as stimulation of ISG15 expression at 2 uM incubated up to 96 hrs by Western blot analysis; assay type: functional, organism-based; settings: Hepacivirus hominis, isolate Con1, Huh-7, TDE = time-dependent effect
Hepatitis C virus [15] = test: Antiviral activity against HCV genotype 1b Con1 infected in human Huh7.5 cells assessed as reduction of IL-8 level at 2 uM incubated up to 96 hrs by ELISA; assay type: functional, organism-based; settings: Hepacivirus hominis, isolate Con1, Huh-7, TDE = time-dependent effect
Method in brief: (§2)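 Con1b replicon cells, 2 × 10^6/well, treated with 2 μM for up to 4 days at 37 °C. Pooled culture media assayed for IL-8 and IFN-α by ELISA.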

Hepatitis C virus [16] = test: Antiviral activity against HCV genotype 1b Con1 infected in human Huh7.5 cells assessed as upregulation of IFN-alpha mRNA expression incubated up to 96 hrs by qRT-PCR method; assay type: functional, organism-based; settings: Hepacivirus hominis; isolate Con1; Huh-7; method in brief: as §1
Hepatitis C virus [17] = test: Antiviral activity against HCV genotype 1b Con1 infected in human Huh7.5 cells assessed as upregulation of IFN-alpha expression incubated up to 96 hrs by ELISA; assay type: functional, organism-based; settings: Hepacivirus hominis; isolate Con1; Huh-7; method in brief: as §2
Hepatitis C virus [18] = test: Antiviral activity against HCV infected in human Huh7.5 cells assessed as inhibition of HCV-specific RNA by qRT-PCR method in presence of IFN-alpha; assay type: functional, organism-based; settings: Hepacivirus hominis; Huh-7
Hepatitis C virus [19] = test: Antiviral activity against HCV infected in human Huh7.5 cells assessed as inhibition of HCV-specific RNA by qRT-PCR method in presence of ribavirin; assay type: functional, organism-based; settings: Hepacivirus hominis; Huh-7
[20] = Cytotoxicity against HCV infected human Huh7.5 cells assessed as cell death by MTT assay in presence of IFN-alpha; assay type: cell-based; settings: huh-7
[21] = Cytotoxicity against HCV infected human Huh7.5 cells assessed as cell death by MTT assay in presence of telaprevir; assay type: cell-based; settings: huh-7
[22] = Cytotoxicity against HCV infected human Huh7.5 cells assessed as cell death by MTT assay in presence of ribavirin; assay type: cell-based; settings: huh-7
Hepatitis C virus [23] = test: Antiviral activity against HCV genotype 1b Con1 infected in human Huh7 cells xenografted in immunodeficient NOD/SCID mouse assessed as inhibition of NS5A expression in liver at 50 mg/kg, ip up to 14 days by DAPI staining based confocal microscopy; assay type: functional, organism-based; settings: Hepacivirus hominis, isolate Con1, Huh-7
Method in brief: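 Replicon-engrafted NOD/SCID mice, 50 mg/kg ip for 14 days from week 6, n=5. Paraffin liver sections incubated overnight at 4 °C with anti-human hepatocyte (Hep par 1) and anti-NS5A antibodies (1:50). Alexa 488/546 secondaries 1:100 for 2 h, DAPI 5 min, then confocal imaging.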

Mus musculus [24] = test: Toxicity in BALB/c mouse assessed as changes in body weight at 50 mg/kg, iv for 2 weeks; assay type: organism-based; settings: in vivo, 336 h
Mus musculus [25] = test: Hepatotoxicity in BALB/c mouse assessed as changes in serum alanine transaminase level at 50 mg/kg, iv for 2 weeks by GPT kit assay; assay type: toxicity, organism-based; settings: in vivo, 336 h
Mus musculus [26] = test: Hepatotoxicity in BALB/c mouse assessed as changes in serum aspartate transaminase level at 50 mg/kg, iv for 2 weeks by GOT kit assay; assay type: toxicity, organism-based; settings: in vivo, 336 h

T1 sequence (P62937 whole entry, looked up): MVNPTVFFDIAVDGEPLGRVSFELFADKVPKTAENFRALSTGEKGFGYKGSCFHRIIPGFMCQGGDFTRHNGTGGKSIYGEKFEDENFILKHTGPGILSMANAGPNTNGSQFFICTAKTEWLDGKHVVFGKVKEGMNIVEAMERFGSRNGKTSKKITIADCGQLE

inhibition [1]: Active
inhibition [2]: Active
inhibition [3]: Active
inhibition [4]: Active
inhibition (Mus musculus [6]): inactive
Activity (Mus musculus [7]): Active
inhibition [8]: Active
SMILES: COc1cc(C(C(=O)NC2CCCCC2)N(C(=O)Cc2c[nH]c3ccccc23)c2ccc(C(C)C)cc2)cc(OC)c1OC (stereo unspecified)
Activity [5]: Non-toxic
inhibition (Hepatitis C virus [9]): Active
CC50 at 72 h [10]: 22.3 µM
Activity (Hepatitis C virus [11]): tde
Activity (Hepatitis C virus [12]): tde
Activity (Hepatitis C virus [13]): tde
Activity (Hepatitis C virus [14]): tde
Activity (Hepatitis C virus [15]): tde
Activity (Hepatitis C virus [16]): Active
Activity (Hepatitis C virus [17]): Active
inhibition (Hepatitis C virus [18]): Active
inhibition (Hepatitis C virus [19]): Active
Activity [20]: Non-toxic
Activity [21]: Non-toxic
Activity [22]: Non-toxic
inhibition (Hepatitis C virus [23]): Active
Activity (Mus musculus [24]): Non-toxic
Activity (Mus musculus [25]): Non-toxic
Activity (Mus musculus [26]): Non-toxic
